Measured values gathered from unrelated publications.
Lines come from different studies, so protocols differ.
Target: RAC-gamma serine/threonine-protein kinase (AKT3, Homo sapiens, UniProt Q9Y243)

O=c1nc(-c2ccccn2)sc2ccccc12 has a remaining binding of 100% (binding, competition with immobilised ligand; 1 µM).
C#Cc1cccc(Nc2ncnc3cc(OCCOC)c(OCCOC)cc23)c1 has a remaining signal of 74.6% (cell-free assay; 0.5 µM).
With Cc1cc(NC(=O)c2cccc3cc(-c4cccc5[nH]nc(N)c45)ccc23)ccc1F the activity vs control was 90% (enzyme activity, inhibitor; 0.1 µM).
CCN1CCC2(CC1)NC(=O)c1c(c3ccc(Cl)c(Cl)c3n1C)C2C#N (racemic) has a ΔTm of -0.2 °C (thermal stability, DSF; 10 µM).
The inhibition of COc1cc2ncnc(Nc3ccc(Oc4ccccc4)cc3C)c2cc1OC is reported as 6% (enzyme activity, inhibitor; 1 µM).
CNC(=O)c1cc(Oc2ccc(NC(=O)Nc3ccc(Cl)c(C(F)(F)F)c3)cc2)ccn1 has an inhibition of -1% (enzyme activity, inhibitor; 10 µM).
The remaining activity of CC(C)(O)[C@H]1CC[C@H](Nc2ccc3ncc(-c4cccc(C(F)(F)F)c4)n3n2)CC1 is reported as 96.5% (enzyme activity, inhibitor; 1 µM).
For COc1cc(Nc2c(C#N)cnc3cc(OCCCN4CCN(C)CC4)c(OC)cc23)c(Cl)cc1Cl, the remaining signal was 90.7% (cell-free assay; 0.5 µM).
With COc1cc(Cl)c(C(=O)N[C@@H](CN[C@H]2CC[C@@H](N)CC2)Cc2ccc(C#N)cc2)cc1-c1ccc(CN[C@H](C)c2ccc(C)cc2)o1 the remaining activity was 97% (enzyme activity, inhibitor; 1 µM).
CC(C)(C)c1nc(-c2cccc(NS(=O)(=O)c3c(F)cccc3F)c2F)c(-c2ccnc(N)n2)s1 gave a remaining activity of 80% (enzyme activity, inhibitor, radiometric; 1 µM).
The remaining signal of C[C@@H]1CCN(C(=O)CC#N)C[C@@H]1N(C)c1ncnc2[nH]ccc12 is reported as 85.8% (cell-free assay, inhibitor; 0.5 µM).
Cc1c(NC(=O)c2cc(C(N)=O)nc3cc(F)ccc23)c(C(F)(F)F)nn1Cc1ccc(C#N)cc1 has a remaining binding of 81% (cell-free assay, competition with immobilised ligand; 1 µM).
Nc1ncnc2occ(-c3ccc(NC(=O)Nc4cc(C(F)(F)F)ccc4F)cc3)c12 gave a remaining signal of 85% (cell-free assay, inhibitor; 20 µM).
N#CC1c2c([nH]c3c(Cl)c(Cl)ccc23)C(=O)NC12CCCCC2 (racemic) has a ΔTm of -0.7 °C (thermal stability, DSF; 10 µM).
For Cc1cnc(NC2CCOCC2)nc1-n1cnc(C(=O)NC(CN)c2cc(F)cc(Cl)c2)c1 (centres unmarked), the remaining activity was 78% (enzyme activity, inhibitor, radiometric; 1 µM).
O=C(N1CCS(=O)(=O)CC1)N1C[C@H](c2ccc(OC(F)(F)F)cc2)C[C@H](c2nc(C3CC3)no2)C1 has a remaining binding of 100% (cell-free assay, competition with immobilised ligand; 1 µM).
With Cc1ccc(Nc2nccc(N(C)c3ccc4c(C)n(C)nc4c3)n2)cc1S(N)(=O)=O the remaining activity was 93.3% (enzyme activity, inhibitor; 0.5 µM).
CO[C@@H](C)c1c(Nc2ccc([C@H](N(C)C(=O)C3CCS(=O)(=O)CC3)C(F)(F)F)cc2)cnc2cc(Cl)nn12 gave a remaining binding of 100% (cell-free assay, competition with immobilised ligand; 1 µM).
With CNc1cccc2cc(C(=O)Nc3ccc(C(=O)O)cc3)c(=O)[nH]c12 the inhibition was 5.8% (enzyme activity, inhibitor; 10 µM).
The remaining activity of CCN(CC)c1ccc(C2=NNC(=O)CC2C)cc1[N+](=O)[O-] (centres unmarked) is reported as 91% (enzyme activity, inhibitor; 10 µM).
The ΔTm of Cn1c2c(c3ccc(Cl)c(Cl)c31)C(C#N)C1(CCNCC1)NC2=O (racemic) is reported as -0.1 °C (thermal stability, DSF; 10 µM).
With FC(F)(F)c1ccc2c(c1)nc(-c1cccnc1)n2C1CC1 the remaining binding was 100% (cell-free assay, competition with immobilised ligand; 1 µM).
CC1(C)NC(=O)c2[nH]c3c(Cl)c(Cl)ccc3c2C1C#N (centres unmarked) gave a ΔTm of 0 °C (thermal stability, DSF; 10 µM).
With CC(=O)N1CCC(c2ccc(C(=O)NC3=NCCN3)cc2C(F)(F)F)CC1 the remaining binding was 100% (cell-free assay, competition with immobilised ligand; 1 µM).
For CCCS(=O)(=O)Nc1ccc(F)c(C(=O)c2c[nH]c3ncc(-c4ccc(Cl)cc4)cc23)c1F, the inhibition was less than 10% (enzyme activity, inhibitor; 1 µM).
CCCOc1ccc(OC)c(F)c1C(=O)c1ccc(C(=O)N[C@@H]2CNC[C@H]2NC(=O)c2ccc3[nH]ncc3c2)cc1 gave a remaining activity of 39% (enzyme activity, inhibitor; 0.75 µM).
The remaining activity of O=C(Nc1cnn(-c2csc(C(=O)NC3COC3)c2)c1)Nc1c(F)cccc1Cl is reported as 97.6% (enzyme activity, inhibitor; 5 µM).
For O=C(Nc1ccc(Oc2ccc(F)cc2)cc1)N1CCc2ncccc2[C@H]1c1ccc(F)cc1, the remaining binding was 95% (cell-free assay, competition with immobilised ligand; 1 µM).
CN1CCC2(CC1)NC(=O)c1c(c3ccc(Cl)c(Cl)c3n1C)C2C#N (racemic) has a ΔTm of 0 °C (thermal stability, DSF; 10 µM).
Cc1c(NC(=O)c2cc(C(N)=O)nc3cc(F)ccc23)c(C(F)(F)F)nn1Cc1ccc(C(C)(C)C)cc1 has a remaining binding of 100% (cell-free assay, competition with immobilised ligand; 1 µM).
For Cn1c2c(Cl)c(Cl)ccc2c2cc[nH]c(=O)c21, the ΔTm was 0 °C (thermal stability, DSF; 10 µM).
CCN(CC)CCNC(=O)c1c(C)[nH]c(/C=C2\C(=O)Nc3ccc(F)cc32)c1C gave a remaining signal of 71.7% (cell-free assay; 0.5 µM).
